In ChEMBL document CHEMBL4340532, “Design, synthesis, and biological evaluation of novel 2'-deoxy-2'-fluoro-2'-C-methyl 8-azanebularine derivatives as potent anti-HBV agents” (Bioorg Med Chem Lett, 2019):

Tests used:
[1] = Cytotoxicity against human HepG2 cells supplemented with fresh medium containing compound every 3 days for 9 days measured post-last dose by MTT assay; type: cell-based
Method in brief: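 HepG2 cells were exposed to compound for 3 or 9 days and viability was read by MTT assay. CC50 is the concentration causing 50% cytotoxicity. Results are mean ± SD of three experiments.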

Hepatitis B virus [2] = experiment: Antiviral activity against Hepatitis B virus infected in human HepG2.2.15 cells assessed as inhibition of HBeAg secretion at 20 uM supplemented with fresh medium containing compound every 3 days for 6 days and measured on day 9 by ELISA relative to control; type: functional
Method in brief: (§1)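 HepG2.2.15 cells were exposed to compound for up to 9 days. The initial screen used 20 µM for 9 days, with lamivudine (20 µM) as positive control. Follow-up used 10, 20 or 40 µM sampled at days 3, 6 and 9. HBsAg and HBeAg were quantified in culture supernatant by ELISA and compared with a no-drug control. Results are mean ± SD of three experiments.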

Hepatitis B virus [3] = experiment: Antiviral activity against Hepatitis B virus infected in human HepG2.2.15 cells assessed as inhibition of HBsAg secretion at 20 uM supplemented with fresh medium containing compound every 3 days for 6 days and measured on day 9 by ELISA relative to control; type: functional; method in brief: as §1
Hepatitis B virus [4] = experiment: (§2) Antiviral activity against lamivudine-resistant Hepatitis B virus harboring L180M/M204V mutant infected in human HepG2.2.15 cells assessed as inhibition of extracellular HBV DNA replication at 20 uM measured on day 3 by FQ-PCR analysis relative to control; type: functional; settings: HepG2.2.15, 72 h
Method in brief: (§3)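 Lamivudine-resistant cell line transfected with the L180M/M204V mutant, exposed to 10, 20 or 40 µM for 3, 6 or 9 days. Intracellular and extracellular HBV DNA levels measured.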

Hepatitis B virus [5] = experiment: as §2, with “intracellular” for “extracellular”, “uM supplemented with fresh medium containing compound every 3 days for 6 days” for “uM”, “post-last dose” for “on day 3”; type: functional; method in brief: as §3
Hepatitis B virus [6] = experiment: (§4) Antiviral activity against Hepatitis B virus infected in human HepG2.2.15 cells assessed as inhibition of extracellular HBV DNA replication at 20 uM supplemented with fresh medium containing compound every 3 days for 9 days measured post-last dose by FQ-PCR analysis relative to control; type: functional
Method in brief: (§5)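 HepG2.2.15 cultures were treated at 10, 20 or 40 µM for 3, 6 and 9 days. Both intracellular and extracellular HBV DNA levels were then determined and compared with untreated cells.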

Hepatitis B virus [7] = experiment: (§6) Antiviral activity against Hepatitis B virus infected in human HepG2.2.15 cells assessed as inhibition of intracellular HBV DNA replication at 20 uM supplemented with fresh medium containing compound every 3 days for 9 days measured post-last dose by FQ-PCR analysis relative to control; type: functional; method in brief: as §5
Hepatitis B virus [8] = experiment: Antiviral activity against Hepatitis B virus infected in human HepG2.2.15 cells assessed as inhibition of intracellular HBV DNA replication at 20 uM supplemented with fresh medium containing compound every 3 days for 6 days measured post-last dose by FQ-PCR analysis relative to control; type: functional; method in brief: as §5
Hepatitis B virus [9] = experiment: as §4, with “against lamivudine-resistant” for “against”, “virus harboring L180M/M204V mutant” for “virus”, “6” for “9”; type: functional; method in brief: as §3
Hepatitis B virus [10] = experiment: as §4, with “against lamivudine-resistant” for “against”, “virus harboring L180M/M204V mutant” for “virus”; type: functional; method in brief: as §3
Hepatitis B virus [11] = experiment: Antiviral activity against Hepatitis B virus infected in human HepG2.2.15 cells assessed as inhibition of extracellular HBV DNA replication at 20 uM measured on day 3 by FQ-PCR analysis relative to control; type: functional; settings: HepG2.2.15, 72 h; method in brief: as §5
Hepatitis B virus [12] = experiment: Antiviral activity against lamivudine-resistant Hepatitis B virus harboring L180M/M204V mutant infected in human HepG2.2.15 cells assessed as inhibition of intracellular HBV DNA replication at 20 uM measured on day 3 by FQ-PCR analysis relative to control; type: functional; settings: HepG2.2.15, 72 h; method in brief: as §3
Hepatitis B virus [13] = experiment: Antiviral activity against Hepatitis B virus infected in human HepG2.2.15 cells assessed as inhibition of extracellular HBV DNA replication at 20 uM supplemented with fresh medium containing compound every 3 days for 6 days measured post-last dose by FQ-PCR analysis relative to control; type: functional; method in brief: as §5
Hepatitis B virus [14] = experiment: as §6, with “against lamivudine-resistant” for “against”, “virus harboring L180M/M204V mutant” for “virus”; type: functional; method in brief: as §3
Hepatitis B virus [15] = experiment: Antiviral activity against Hepatitis B virus infected in human HepG2.2.15 cells assessed as inhibition of intracellular HBV DNA replication at 20 uM measured on day 3 by FQ-PCR analysis relative to control; type: functional; settings: HepG2.2.15, 72 h; method in brief: as §5

| SMILES | CC50 at 216 h [1] [µM] | inhibition (INH) (Hepatitis B virus [2]) [%] | inhibition (INH) (Hepatitis B virus [3]) [%] | other results |
| --- | --- | --- | --- | --- |
| C[C@@]1(F)[C@H](O)[C@@H](CO)O[C@H]1n1nnc2c(NC3CC3)ncnc21 | > 600 | 16.7 | 11.4 |  |
| Nc1ccn([C@@H]2CS[C@H](CO)O2)c(=O)n1 [LAMIVUDINE] |  | 39.6 | 42.4 | inhibition at 20 µM (Hepatitis B virus [4]): 4.1%; inhibition (INH) (Hepatitis B virus [5]): 7.9%; inhibition (INH) (Hepatitis B virus [6]): 78.6%; inhibition (INH) (Hepatitis B virus [7]): 77.9%; inhibition (INH) (Hepatitis B virus [8]): 69.7%; inhibition (INH) (Hepatitis B virus [9]): 8.4%; inhibition (INH) (Hepatitis B virus [10]): 19.3%; inhibition at 20 µM (Hepatitis B virus [11]): 32.7%; inhibition at 20 µM (Hepatitis B virus [12]): 6.3%; inhibition (INH) (Hepatitis B virus [13]): 54.1%; inhibition (INH) (Hepatitis B virus [14]): 11.2%; inhibition at 20 µM (Hepatitis B virus [15]): 47.4% |
| C[C@@]1(F)[C@H](O)[C@@H](CO)O[C@H]1n1nnc2c(N)ncnc21 | > 600 | 10 | 9.9 |  |
| CCCCNc1ncnc2c1nnn2[C@@H]1O[C@H](CO)[C@@H](O)[C@@]1(C)F | > 600 | 11.6 | 17 |  |
| CNc1ncnc2c1nnn2[C@@H]1O[C@H](CO)[C@@H](O)[C@@]1(C)F | > 600 | 24.4 | 20.1 |  |
